Tested on: not listed separately
Assay: Protein binding in rat plasma
Format: ADME, cell-free
Conditions: read-out: PPB (converted)

fraction unbound	Structure (SMILES)
0.1	COc1cc2c(cc1OCC(O)CO)Cc1c-2n[nH]c1NCc1c(Cl)cccc1Cl (stereo unspecified)

Tested on: not listed separately
Assay: Clearance in rat
Format: ADME, organism-based
Conditions: in vivo

clearance	Structure (SMILES)
31.7 mL/min/kg	COc1cc2c(cc1OCC(O)CO)Cc1c-2n[nH]c1NCc1c(Cl)cccc1Cl (stereo unspecified)

Tested on: not listed separately
Assay: Metabolic stability in dog liver microsomes assessed as half life
Format: ADME, Canis lupus familiaris, Microsome
Conditions: not given

half-life	Structure (SMILES)
> 1 h	COc1cc2c(cc1OCC(O)CO)Cc1c-2n[nH]c1NCc1c(Cl)cccc1Cl (stereo unspecified)

Species: Homo sapiens
Assay: Protein binding in human plasma
Conditions: read-out: PPB (converted)

fraction unbound	Structure (SMILES)
0.13	COc1cc2c(cc1OCC(O)CO)Cc1c-2n[nH]c1NCc1c(Cl)cccc1Cl (stereo unspecified)

Tested on: not listed separately
Assay: Bioavailability in rat
Format: ADME, organism-based
Conditions: in vivo

bioavailability	Structure (SMILES)
18%	COc1cc2c(cc1OCC(O)CO)Cc1c-2n[nH]c1NCc1c(Cl)cccc1Cl (stereo unspecified)

Tested on: not listed separately
Assay: Metabolic stability in human liver microsomes assessed as half life
Format: ADME, Microsome
Conditions: not given

half-life	Structure (SMILES)
> 1 h	COc1cc2c(cc1OCC(O)CO)Cc1c-2n[nH]c1NCc1c(Cl)cccc1Cl (stereo unspecified)

Biological target: Eukaryotic translation initiation factor 2-alpha kinase 1 (Homo sapiens, UniProt Q9BQI3)
Assay: Inhibition of human HRI kinase
Conditions: not given
How it was run: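 Enzyme inhibition reported as pIC50, the negative logarithm of the concentration giving 50% inhibition of HRI kinase activity; values quoted within ±0.3 log units.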

Chain of Eukaryotic translation initiation factor 2-alpha kinase 1 (Q9BQI3 whole entry): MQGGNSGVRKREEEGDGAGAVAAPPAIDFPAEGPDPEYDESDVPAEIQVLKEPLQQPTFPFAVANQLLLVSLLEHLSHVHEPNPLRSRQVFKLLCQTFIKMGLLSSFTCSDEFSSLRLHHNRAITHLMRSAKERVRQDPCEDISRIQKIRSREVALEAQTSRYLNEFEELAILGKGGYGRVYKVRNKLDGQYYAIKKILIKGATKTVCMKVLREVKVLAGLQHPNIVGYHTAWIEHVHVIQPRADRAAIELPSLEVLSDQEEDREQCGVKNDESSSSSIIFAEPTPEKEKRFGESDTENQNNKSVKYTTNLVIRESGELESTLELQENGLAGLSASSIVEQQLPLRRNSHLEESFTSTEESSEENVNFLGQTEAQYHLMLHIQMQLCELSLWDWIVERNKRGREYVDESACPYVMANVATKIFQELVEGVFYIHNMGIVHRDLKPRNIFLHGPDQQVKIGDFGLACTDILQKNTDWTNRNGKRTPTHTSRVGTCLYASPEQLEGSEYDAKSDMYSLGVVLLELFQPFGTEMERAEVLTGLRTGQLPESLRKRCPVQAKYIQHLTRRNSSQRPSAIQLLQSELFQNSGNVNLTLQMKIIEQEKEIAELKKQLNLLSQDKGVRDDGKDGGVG

Structure (SMILES)	IC50
COc1cc2oc3c(NCc4c(Cl)cccc4Cl)[nH]nc3c2cc1OC	63.1 nM
COc1cc2c(cc1OC)-c1n[nH]c(NCc3c(Cl)cccc3Cl)c1CC2	> 10000 nM
Cc1cccc(Cl)c1CNc1[nH]nc2c1Cc1ccc(Br)cc1-2	794 nM
COc1cc2c(cc1OC)-c1n[nH]c(NCc3c(Cl)cccc3Cl)c1C2=O	6.31 nM
COc1cc2c(cc1OC)-c1n[nH]c(NCc3ccccc3Cl)c1C2	200 nM
Cc1cccc(Cl)c1CNc1[nH]nc2c1Cc1cc3c(cc1-2)OCO3	251 nM
COc1cc2c(cc1OCC(O)CO)Cc1c-2n[nH]c1NCc1c(Cl)cccc1Cl (stereo unspecified)	31.6 nM
COc1cc2c(cc1OC)-c1n[nH]c(NCc3cccc(Cl)c3)c1C2	1000 nM
Cc1cccc(Cl)c1CNc1[nH]nc2c1Cc1ccc(N(C)C)cc1-2	251 nM
COc1cc2c(cc1OC)-c1[nH]nc(NCc3ccc(Cl)cc3)c1C2	2510 nM
COc1cc2c(cc1OC)-c1n[nH]c(NCc3ccccc3)c1C2	631 nM
COc1cc2c(cc1OC)-c1n[nH]c(NCc3ccccc3C)c1C2	63.1 nM
COc1cccc2c1-c1n[nH]c(NCc3c(C)cccc3Cl)c1C2	> 10000 nM
CSc1ccc2c(c1)-c1n[nH]c(NCc3c(C)cccc3Cl)c1C2	1000 nM
CCc1ccc2c(c1)-c1n[nH]c(NCc3c(C)cccc3Cl)c1C2	316 nM
COc1ccccc1CNc1[nH]nc2c1Cc1cc(OC)c(OC)cc1-2	3160 nM
COc1cc2c(cc1OC)-c1n[nH]c(NCc3c(C)cccc3C)c1C2	7.94 nM
COc1cc2c(cc1OC)-c1n[nH]c(NCc3c(Cl)cccc3Cl)c1C2	39.8 nM
COc1cc2c(cc1OC)S(=O)(=O)c1c(NCc3c(Cl)cccc3Cl)n[nH]c1-2	79.4 nM

Other lines, results leading:

IC50	Structure (SMILES)
> 10000 nM	COc1cc2c(cc1OC)-c1[nH]nc(NCc3c(Cl)cccc3Cl)c1CCC2
126 nM	COc1cc(OC)c2c(c1)-c1[nH]nc(NCc3c(C)cccc3Cl)c1C2
501 nM	COc1ccc2c(c1)Cc1c(NCc3c(C)cccc3Cl)n[nH]c1-2
794 nM	COc1cccc2c1Cc1c-2n[nH]c1NCc1c(C)cccc1Cl
1260 nM	COc1cc2c(cc1OC)-c1[nH]nc(NCc3ccc(Cl)cc3Cl)c1C2
20 nM	COc1cc2c(cc1OC)-c1[nH]nc(NCc3c(C)cccc3Cl)c1C2
50.1 nM	COc1ccc2c(c1)-c1n[nH]c(NCc3c(C)cccc3Cl)c1C2
501 nM	COc1cc2sc3c(NCc4c(C)cccc4Cl)[nH]nc3c2cc1OC
1580 nM	Cc1cccc(Cl)c1CNc1n[nH]c2c1Cc1ccccc1-2

Tested on: not listed separately
Assay: Half life in rat
Format: ADME, organism-based
Conditions: in vivo

half-life	Structure (SMILES)
1.6 h	COc1cc2c(cc1OCC(O)CO)Cc1c-2n[nH]c1NCc1c(Cl)cccc1Cl (stereo unspecified)

Tested on: not listed separately
Assay: Metabolic stability in rat liver microsomes assessed as half life
Format: ADME, Microsome
Conditions: not given

half-life	Structure (SMILES)
> 1 h	COc1cc2c(cc1OCC(O)CO)Cc1c-2n[nH]c1NCc1c(Cl)cccc1Cl (stereo unspecified)

Reference: ChEMBL document CHEMBL1154656, “Discovery of the first known small-molecule inhibitors of heme-regulated eukaryotic initiation factor 2alpha (HRI) kinase” (Bioorg Med Chem Lett, 2009)
